Experimental data from different studies.
Lines come from different studies, so protocols differ.
Target: Casein kinase I isoform gamma-2 (CSNK1G2, Homo sapiens, UniProt P78368)

SMILES	test	conditions	quantity	result
COc1ccc2oc(-c3ccc4nc(N)oc4c3)c/c(=N\c3ccccc3NC(=O)CCN)c2c1	binding	1 µM	remaining binding	95%
N#Cc1ccc(NC(=O)Nc2ccccc2)cc1	cell-free assay, competition with immobilised ligand	25 µM	remaining binding	100%
Cc1cc(O)c(-c2ccc([C@@H](C)CN(C)C)cc2)c2c1[nH]c(=O)c1sccc12	enzyme activity, inhibitor	0.1 µM	inhibition	-6.66%
CO[C@@H]1[C@H](N(C)C(=O)c2ccccc2)C[C@H]2O[C@]1(C)n1c3ccccc3c3c4c(c5c6ccccc6n2c5c31)C(=O)NC4	enzyme activity, inhibitor	1 µM	inhibition	4%
C#Cc1cnc(Nc2ccnc(CO)c2)nc1Nc1ccccc1S(C)(=O)=NC#N (stereo not drawn)	cell-free assay	1 µM	remaining signal	65%
CC(C)S(=O)(=O)c1ccc2nccc(Nc3ccc4sc(C5CCCC5)nc4c3)c2c1	enzyme activity, inhibitor	1 µM	activity vs control	100%
CN1CCN(C(=O)c2ccc(NC(=O)Nc3ccc(N(C)c4ccnc(Nc5ccc(CS(C)(=O)=O)cc5)n4)cc3)cc2)CC1	binding	1 µM	remaining binding	100%
C1=C/COCc2cc(ccc2OCCN2CCCC2)Nc2nccc(n2)-c2cccc(c2)COC/1	cell-free assay	0.1 µM	remaining signal	92%
CCCCC(=O)Nc1ccc(-c2ccc3ncn(CCC)c(=O)c3c2)cn1	binding, competition with immobilised ligand	0.5 µM	remaining binding	91%
C[C@H]1CC[C@H](n2c3cnccc3c3cnc(Nc4ccc5c(n4)CCN(C(=O)CO)C5)nc32)CC1	cell-free assay	1 µM	remaining signal	98%
N#Cc1ccc2nc(Nc3ccc(N4CCOCC4)c(Cl)c3)[nH]c2c1	thermal stability, DSF	30 µM	ΔTm	3.6 °C
CC#CC(=O)N1CCC[C@H]1c1nc(-c2ccc(C(=O)Nc3ccccn3)cc2)c2c(N)nccn12	enzyme activity, inhibitor	1 µM	inhibition	9%
